Test results reported in ChEMBL document CHEMBL1131195, “Antileishmanial chalcones: statistical design, synthesis, and three-dimensional quantitative structure-activity relationship analysis” (J Med Chem, 1998).

Experiments:
[1] = Inhibitory activity against phytohemagglutininin A-induced proliferation of human lymphocytes; type: functional
How it was run: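 Human lymphocytes stimulated with phytohemagglutinin A were incubated in vitro with increasing concentrations of each chalcone, and inhibition of their proliferation was measured.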

Leishmania donovani [2] = assay: Tested in vitro for anti-leishmanial activity against Leishmania donovani; type: functional, organism-based
How it was run: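 In vitro assay using Leishmania donovani promastigotes incubated with increasing chalcone concentrations, with inhibition of parasite proliferation as the read-out.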

[3] = Inhibitory activity against phytohemagglutininin A-induced proliferation of human lymphocytes; Not tested due to low solubility; type: functional
Leishmania donovani [4] = assay: Tested in vitro for anti-leishmanial activity against Leishmania. donovani; Not tested due to low solubility; type: functional, organism-based

| Compound | IC50 (Leishmania donovani [2]) | IC50 (Leishmania donovani [4]) | IC50 [1] | IC50 [3] |
| --- | --- | --- | --- | --- |
| COc1ccc(C(=O)/C=C/c2ccc(Cl)cc2Cl)c(OC)c1OC | 6.3 µM | – | 7.8 µM | – |
| COc1ccc(C(=O)/C=C/c2ccc(F)cc2F)c(OC)c1 | 27 µM | – | 12 µM | – |
| C=CCOc1ccc(C(=O)/C=C/c2cccc(OC)c2OC)cc1 | 49 µM | – | 96 µM | – |
| CCCCOc1ccccc1C(=O)/C=C/c1cc(OC)cc(OC)c1 | 7.2 µM | – | 13 µM | – |
| C=CCOc1ccc(C(=O)/C=C/c2c(OC)cccc2OC)cc1 | 81 µM | – | 96 µM | – |
| COc1ccc(C(=O)/C=C/c2ccccc2[N+](=O)[O-])c(OC)c1OC | 5.9 µM | – | 7 µM | – |
| COc1ccc(/C=C/C(=O)c2ccc(F)cc2F)c(OC)c1 | 26 µM | – | 74 µM | – |
| COc1ccc(/C=C/C(=O)c2ccccc2O)c(OC)c1 | 35 µM | – | 144 µM | – |
| COc1cc(/C=C/C(=O)c2ccccc2O)cc(OC)c1 | 3.8 µM | – | 8.1 µM | – |
| COc1cc(/C=C/C(=O)c2ccccc2F)cc(OC)c1 | 3.5 µM | – | 6 µM | – |
| COc1ccc(OC)c(C(=O)/C=C/c2ccc(Cl)cc2Cl)c1 | 7.8 µM | – | 5.7 µM | – |
| COc1ccc(/C=C/C(=O)c2ccccc2Br)c(OC)c1 | 14 µM | – | 35 µM | – |
| CCCCCCOc1ccc(C(=O)/C=C/c2ccc(OC)cc2OC)cc1 | 136 µM | – | – | Not Active |
| COc1ccc(/C=C/C(=O)c2ccccc2)c(OC)c1 | 15 µM | – | 48 µM | – |
| C=CCOc1ccc(C(=O)/C=C/c2cc(OC)c(OC)c(OC)c2)cc1 | 41 µM | – | 30 µM | – |
| COc1ccc(/C=C/C(=O)c2cccc(Br)c2)c(OC)c1 | 16 µM | – | 37 µM | – |
| COc1ccc(/C=C/C(=O)c2ccccc2OC)c(OC)c1 | 16 µM | – | 26 µM | – |
| CCCCOc1cccc(C(=O)/C=C/c2ccc(OC)cc2OC)c1 | 20 µM | – | 65 µM | – |
| COc1ccc(C(=O)/C=C/c2ccc(F)c(F)c2)c(OC)c1 | 16 µM | – | 5.3 µM | – |
| COc1cccc(C(=O)/C=C/c2ccc(OC)cc2OC)c1 | 18 µM | – | 42 µM | – |

| Compound | IC50 (Leishmania donovani [2]) | IC50 (Leishmania donovani [4]) | IC50 [1] | IC50 [3] |
| --- | --- | --- | --- | --- |
| CCCCOc1ccccc1/C=C/C(=O)c1ccc(OC)c(OC)c1OC | 26 µM | – | 52 µM | – |
| COc1ccc(C(=O)/C=C/c2cccc(Oc3ccccc3)c2)c(OC)c1OC | 8.7 µM | – | 17 µM | – |
| COc1ccc(C(=O)/C=C/c2ccc([N+](C)(C)C)cc2)c(OC)c1OC | 21 µM | – | 35 µM | – |
| COc1ccc(C(=O)/C=C/c2cccc(N(C)C)c2)c(OC)c1OC | 20 µM | – | 26 µM | – |
| COc1ccc(C(=O)/C=C/c2ccccc2O)c(OC)c1OC | 9.3 µM | – | 9 µM | – |
| COc1ccc(/C=C/C(=O)c2cccc([N+](=O)[O-])c2)c(OC)c1 | 8.6 µM | – | 18 µM | – |
| COc1ccc(C(=O)/C=C/c2ccc(C#N)cc2)c(OC)c1OC | 8.6 µM | – | 5.4 µM | – |
| COc1cc(/C=C/C(=O)c2ccccc2[N+](=O)[O-])cc(OC)c1 | 3.4 µM | – | 3.7 µM | – |
| COc1cc(/C=C/C(=O)c2cccc(F)c2)cc(OC)c1 | 5.5 µM | – | 9.2 µM | – |
| COc1cc(/C=C/C(=O)c2ccc(OC)c(OC)c2OC)cc(OC)c1 | 8.3 µM | – | 8.7 µM | – |
| C=CCOc1ccc(C(=O)/C=C/c2cc(OC)c(CCCCCC)c(OC)c2)cc1 | 19 µM | – | 15 µM | – |
| COc1ccc(C(=O)/C=C/c2cccc(F)c2)c(OC)c1OC | 9.7 µM | – | 6.4 µM | – |
| COc1cc(/C=C/C(=O)c2ccc(C3CCCCC3)cc2)cc(OC)c1 | 31 µM | – | 39 µM | – |
| COc1ccc(C(=O)/C=C/c2cccc([N+](=O)[O-])c2)c(OC)c1OC | 17 µM | – | 36 µM | – |
| C=CCOc1ccc(C(=O)/C=C/c2cc(OC)c(CCCC)c(OC)c2)cc1 | 90 µM | – | – | Not Active |
| C=CCOc1ccc(C(=O)/C=C/c2cc(OCC=C)ccc2OCC=C)cc1 | 38 µM | – | 61 µM | – |
| COc1cc(/C=C/C(=O)c2ccccc2N(C)C)cc(OC)c1 | 7.3 µM | – | 5.7 µM | – |
| COc1cc(/C=C/C(=O)c2cccc(N(C)C)c2)cc(OC)c1 | 5.8 µM | – | 5 µM | – |
| C=CCOc1ccccc1C(=O)/C=C/c1ccc(OC)cc1OC | 5 µM | – | – | Not Active |
| COc1ccc(C(=O)/C=C/c2ccccc2F)c(OC)c1OC | 15 µM | – | 11 µM | – |

Continued, in another order:

| IC50 (Leishmania donovani [2]) | IC50 (Leishmania donovani [4]) | Compound | IC50 [1] | IC50 [3] |
| --- | --- | --- | --- | --- |
| 79 µM | – | CN(C)c1ccc(/C=C/C(=O)c2ccc(O)cc2)cc1 | 130 µM | – |
| 95 µM | – | CCCCOc1ccc(C(=O)/C=C/c2ccc(OC)cc2OC)cc1 | – | Not Active |
| – | Not Active | O=C(/C=C/c1ccc(Oc2ccccc2)cc1)c1ccc(C2CCCCC2)cc1 | – | Not Active |
| 16 µM | – | COc1cc(/C=C/C(=O)c2ccc([N+](=O)[O-])cc2)cc(OC)c1 | 20 µM | – |
| 89 µM | – | COc1cccc(/C=C/C(=O)c2ccc(O)cc2)c1OC | 70 µM | – |
| 82 µM | – | COc1cccc(OC)c1/C=C/C(=O)c1ccc(O)cc1 | 60 µM | – |
| 30 µM | – | CN(C)c1ccc(/C=C/C(=O)c2ccc(N(C)C)cc2)cc1 | – | Not Active |
| – | Not Active | CN(C)c1ccc(/C=C/C(=O)c2ccc([N+](=O)[O-])cc2)cc1 | – | Not Active |
| 49 µM | – | COc1cc(O)ccc1/C=C/C(=O)c1ccc(N(C)C)cc1 | 111 µM | – |
| 12 µM | – | COc1cc(/C=C/C(=O)c2ccc(O)cc2)cc(OC)c1 | 14 µM | – |
| 3.7 µM | – | COc1cc(/C=C/C(=O)c2cccc(O)c2)cc(OC)c1 | 3.2 µM | – |
| 16 µM | – | COc1cc(OC)c(OC)cc1/C=C/C(=O)c1ccc(O)cc1 | 28 µM | – |
| 104 µM | – | CCCCOc1ccc(C(=O)/C=C/c2c(OC)cccc2OC)cc1 | – | – |
| 26 µM | – | O=C(/C=C/c1ccc([N+](=O)[O-])cc1)c1ccc([N+](=O)[O-])cc1 | 51 µM | – |
| – | Not Active | CN(C)c1ccc(C(=O)/C=C/c2ccc([N+](=O)[O-])cc2)cc1 | – | Not Active |
| 15 µM | – | O=C(/C=C/c1ccccc1)c1ccc(F)cc1 | 23 µM | – |
| 42 µM | – | O=C(/C=C/c1ccc(Oc2ccccc2)cc1)c1ccc(F)cc1 | 33 µM | – |
| 106 µM | – | COc1cc(OC)c(/C=C/C(=O)c2ccc(O)cc2)c(OC)c1 | 44 µM | – |
| 9.7 µM | – | CCCCCCc1cc(/C=C/C(=O)c2ccc(O)cc2)c(OC)cc1O | 46 µM | – |
| 35 µM | – | CCCCOc1ccc(C(=O)/C=C/c2cc(OC)cc(OC)c2)cc1 | 52 µM | – |

| IC50 (Leishmania donovani [2]) | IC50 (Leishmania donovani [4]) | Compound | IC50 [1] | IC50 [3] |
| --- | --- | --- | --- | --- |
| – | Not Active | COc1cc(/C=C/C(=O)c2ccc(N(C)C)cc2)cc(OC)c1 | – | Not Active |
| 60 µM | – | C=CCOc1ccc(C(=O)/C=C/c2ccc(OC)c(OC)c2)cc1 | 51 µM | – |
| 73 µM | – | C=CCOc1ccc(C(=O)/C=C/c2cc(OC)ccc2OC)cc1 | 55 µM | – |
| 62 µM | – | CCCCCCOc1ccc(C(=O)/C=C/c2ccccc2)cc1 | 99 µM | – |
| 26 µM | – | CCCc1cc(/C=C/C(=O)c2ccc(O)cc2)c(OC)cc1O | 41 µM | – |
| 27 µM | – | O=C(/C=C/c1ccc(F)cc1)c1ccc(C2CCCCC2)cc1 | 74 µM | – |
| 22 µM | – | COc1c(/C=C/C(=O)c2ccc(O)cc2)ccc(O)c1C | 27 µM | – |
| 39 µM | – | COc1cc(O)cc(C)c1/C=C/C(=O)c1ccc(O)cc1 | 53 µM | – |
| 15 µM | – | O=C(/C=C/c1ccc(F)cc1)c1ccc(F)cc1 | 22 µM | – |
| 23 µM | – | COc1ccc(OC)c(/C=C/C(=O)c2ccc(O)cc2)c1 | 22 µM | – |
| 27 µM | – | C=CCOc1ccc(C(=O)/C=C/c2cc(OC)cc(OC)c2)cc1 | 25 µM | – |
| 48 µM | – | COc1ccc(/C=C/C(=O)c2ccc(O)cc2)c(OC)c1 | 71 µM | – |
| 16 µM | – | O=C(/C=C/c1ccccc1)c1ccc(O)cc1 [4'-HYDROXYCHALCONE] | 28 µM | – |
| 83 µM | – | O=C(/C=C/c1ccc(O)cc1)c1ccc(O)cc1 [4,4'-DIHYDROXYCHALCONE] | 59 µM | – |
| 106 µM | – | COc1ccc(/C=C/C(=O)c2ccc(OC)cc2)cc1 [4,4'-DIMETHOXYCHALCONE] | 112 µM | – |
| 66 µM | – | O=C(/C=C/c1ccc(O)c(O)c1)c1ccc(O)cc1O [BUTEIN] | 16 µM | – |
| 20 µM | – | O=C(/C=C/c1ccccc1)c1ccccc1 [CHALCONE] | 21 µM | – |
| 68 µM | – | COc1cc(O)ccc1/C=C/C(=O)c1ccc(O)cc1 [ECHINATIN] | 94 µM | – |
| 16 µM | – | COc1cc(/C=C/C(=O)c2ccc(O)cc2O)ccc1O [HOMOBUTEIN] | 31 µM | – |
| 13 µM | – | C=CC(C)(C)c1cc(/C=C/C(=O)c2ccc(O)cc2)c(OC)cc1O [LICOAGROCHACONE A] | 48 µM | – |
